According to ChEMBL document CHEMBL1938380, “Indole RSK inhibitors. Part 1: discovery and initial SAR” (Bioorg Med Chem Lett, 2012):

Columns and labels:
[1] = molecular target: T1, Ribosomal protein S6 kinase alpha-3 (Homo sapiens, UniProt P51812); test: Inhibition of RSK2-mediated CREB phosphorylation in HeLa cells expressing luciferase reporter gene; type: cell-based
[2] = molecular target: T1, Ribosomal protein S6 kinase alpha-3; test: Inhibition of RSK2 phosphorylation by luminescence assay
How it was run: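 Soluble RSK2 enzyme; its phosphorylation activity was read out in a luminescent kinase assay format adapted from a published method.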

T1 sequence (P51812 whole entry): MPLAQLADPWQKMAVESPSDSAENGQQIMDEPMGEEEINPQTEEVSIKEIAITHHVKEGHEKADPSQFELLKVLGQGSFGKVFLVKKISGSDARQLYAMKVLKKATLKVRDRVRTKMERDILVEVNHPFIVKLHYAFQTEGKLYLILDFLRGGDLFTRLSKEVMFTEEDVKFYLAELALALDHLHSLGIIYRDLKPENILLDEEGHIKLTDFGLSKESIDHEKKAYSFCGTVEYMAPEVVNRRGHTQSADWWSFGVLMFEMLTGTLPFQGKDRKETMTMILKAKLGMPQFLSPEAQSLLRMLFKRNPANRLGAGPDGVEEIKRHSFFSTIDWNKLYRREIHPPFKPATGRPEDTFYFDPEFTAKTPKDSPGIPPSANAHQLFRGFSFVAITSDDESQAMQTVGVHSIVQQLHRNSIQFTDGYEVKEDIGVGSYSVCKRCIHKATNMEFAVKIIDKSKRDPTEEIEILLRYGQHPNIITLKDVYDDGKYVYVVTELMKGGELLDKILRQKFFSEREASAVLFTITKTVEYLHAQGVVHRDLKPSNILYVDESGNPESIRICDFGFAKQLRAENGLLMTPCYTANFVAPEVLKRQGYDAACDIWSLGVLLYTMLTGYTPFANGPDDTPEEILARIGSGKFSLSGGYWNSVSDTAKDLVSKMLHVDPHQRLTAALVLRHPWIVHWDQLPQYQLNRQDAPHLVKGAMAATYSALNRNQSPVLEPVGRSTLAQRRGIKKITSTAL

| SMILES | IC50 [1] [nM] | IC50 [2] [nM] |
| --- | --- | --- |
| O=C(Nc1cccnc1)c1ccc2cc3n(c2c1)CC1(CCOCC1)CNC3=O |  | > 10000 |
| CC1(C)CNC(=O)c2cc3ccc(C(=O)Nc4cccnc4)cc3n21 | 1550 | 210 |
| O=C(NC1CCCCC1)c1ccc2cc3n(c2c1)CCCNC3=O |  | > 10000 |
| NC(=O)c1ccccc1NC(=O)c1ccc2cc3n(c2c1)CCCNC3=O | 560 |  |
| O=C(Nc1ccncc1)c1ccc2cc3n(c2c1)CCCNC3=O | 620 | 34 |
| Cn1nccc1NC(=O)c1ccc2cc3n(c2c1)CCCNC3=O |  | > 1000 |
| O=C(Nc1ccc2ccccc2n1)c1ccc2cc3n(c2c1)CCCNC3=O | 1130 | 68 |
| O=C(Nc1nc2ccccc2s1)c1ccc2cc3n(c2c1)CCCNC3=O |  | > 10000 |
| CC1Cn2c(cc3ccc(C(=O)Nc4cccnc4)cc32)C(=O)N1 (centres undefined) |  | 350 |
| O=C(Nc1nccs1)c1ccc2cc3n(c2c1)CCCNC3=O |  | 2200 |
| O=C(Nc1cccnc1)c1ccc2cc3n(c2c1)CCNC3=O | > 10000 | 730 |
| C[C@@H]1CNC(=O)c2cc3ccc(C(=O)Nc4cccnc4)cc3n2[C@@H]1C (relative stereo) |  | 240 |
| C[C@@H]1NC(=O)c2cc3ccc(C(=O)Nc4cccnc4)cc3n2[C@@H]1C (relative stereo) | 840 | 45 |
| C[C@@H]1[C@@H](C)NC(=O)c2cc3ccc(C(=O)Nc4cccnc4)cc3n21 (relative stereo) |  | 871 |

The remaining lines, values ahead:

| IC50 [1] [nM] | IC50 [2] [nM] | SMILES |
| --- | --- | --- |
| 890 |  | CC1CCNC(=O)c2cc3ccc(C(=O)Nc4cccnc4)cc3n21 (centres undefined) |
|  | 410 | O=C(Nc1cccnc1)c1ccc2cc3n(c2c1)CC1(CC1)CNC3=O |
|  | 2500 | CC1CCn2c(cc3ccc(C(=O)Nc4cccnc4)cc32)C(=O)N1 (centres undefined) |
| 1630 | 170 | CC1CNC(=O)c2cc3ccc(C(=O)Nc4cccnc4)cc3n21 (centres undefined) |
|  | 970 | NCC1Cn2c(cc3ccc(C(=O)Nc4cccnc4)cc32)C(=O)N1 (centres undefined) |
|  | 9100 | NC(=O)c1ccc2cc3n(c2c1)CCCNC3=O |
| 1930 |  | O=C(Nc1ccccc1)c1ccc2cc3n(c2c1)CCCNC3=O |
|  | 180 | O=C(Nc1ccc(Cl)cc1)c1ccc2cc3n(c2c1)CCCNC3=O |
| 2630 |  | O=C(Nc1ccccn1)c1ccc2cc3n(c2c1)CCCNC3=O |
|  | > 10000 | O=C(Nc1ncccn1)c1ccc2cc3n(c2c1)CCCNC3=O |
| > 10000 | > 10000 | O=C(NCc1cccnc1)c1ccc2cc3n(c2c1)CCCNC3=O |
| 290 |  | O=C(Nc1ncc[nH]1)c1ccc2cc3n(c2c1)CCCNC3=O |
| > 10000 |  | O=C(Nc1cn[nH]c1)c1ccc2cc3n(c2c1)CCCNC3=O |
| 340 |  | O=C(Nc1cnc2ccccc2c1)c1ccc2cc3n(c2c1)CCCNC3=O |
| 840 |  | CC(C)n1ncc2cc(NC(=O)c3ccc4cc5n(c4c3)CCCNC5=O)cnc21 |
| > 10000 |  | O=C(Nc1nc2ccccc2o1)c1ccc2cc3n(c2c1)CCCNC3=O |
| > 10000 | 4 | O=C(Nc1nc2ccccc2[nH]1)c1ccc2cc3n(c2c1)CCCNC3=O |
| 1940 | 240 | O=C(Nc1cccnc1)c1ccc2cc3n(c2c1)CCCNC3=O |
| 4890 | 1200 | CC1CNC(=O)c2cc3ccc(C(=O)Nc4cccnc4)cc3n2C1 (centres undefined) |
|  | 1800 | NCC1CNC(=O)c2cc3ccc(C(=O)Nc4cccnc4)cc3n2C1 (centres undefined) |
